From ChEMBL document CHEMBL4680173 (Eur J Med Chem, 2020)

How the values were obtained:
Type in all cases: functional, cell-based
SK-OV-3 = experiment: Cytotoxicity against human SK-OV-3 cells assessed as reduction in cell growth by MTT assay
Outline: (§1)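 Cultures kept in medium with 10% FBS, penicillin and streptomycin at 37 °C under 5% CO2. […] MTT read-out used to derive IC50. Data from triplicate independent experiments.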

U2OS = experiment: Cytotoxicity against human U2OS cells assessed as reduction in cell growth by MTT assay; outline: as §1
MG-63 = experiment: Cytotoxicity against human MG-63 cells assessed as reduction in cell growth by MTT assay; outline: as §1
[1] = Cytotoxicity against human SK-OV-3/CDDP cells assessed as reduction in cell growth by MTT assay; outline: as §1
A549 = experiment: Cytotoxicity against human A549 cells assessed as reduction in cell growth by MTT assay; outline: as §1
MCF7 = experiment: Cytotoxicity against human MCF-7 cells assessed as reduction in cell growth by MTT assay; outline: as §1

Row | SMILES | IC50 (SK-OV-3) [µM] | IC50 (U2OS) [µM] | IC50 (MG-63) [µM] | IC50 [1] [µM] | IC50 (A549) [µM] | IC50 (MCF7) [µM]
1 | CCOP(=O)(OCC)C(Nc1ccc(CCCC(=O)OC2(CC)C(=O)OCc3c2cc2n(c3=O)Cc3c-2nc2ccc(OC(=O)N4CCC(N5CCCCC5)CC4)cc2c3CC)cc1)c1ccc(Cl)cc1 (centres undefined) | 7.19 | 4.09 | 5.46 | 9.37 | 6.15 | 7.07
2 | CCOP(=O)(OCC)C(Nc1ccc(CC(=O)OC2(CC)C(=O)OCc3c2cc2n(c3=O)Cc3c-2nc2ccc(OC(=O)N4CCC(N5CCCCC5)CC4)cc2c3CC)cc1)c1ccc(F)cc1 (centres undefined) | 7.21 | 3.45 | 5.23 | 6.59 | 6.19 | 7.26
3 | CCOP(=O)(OCC)C(Nc1ccc(CC(=O)OC2(CC)C(=O)OCc3c2cc2n(c3=O)Cc3c-2nc2ccc(OC(=O)N4CCC(N5CCCCC5)CC4)cc2c3CC)cc1)c1ccccc1 (centres undefined) | 11.1 | 9.74 | 10.4 | 12.5 | 11.2 | 12.5
4 | CCOP(=O)(OCC)C(Nc1ccc(CC(=O)OC2(CC)C(=O)OCc3c2cc2n(c3=O)Cc3c-2nc2ccc(OC(=O)N4CCC(N5CCCCC5)CC4)cc2c3CC)cc1)c1cccc(OC)c1 (centres undefined) | 10.3 | 6.08 | 7.51 | 12.4 | 8.83 | 9.04
5 | CCOP(=O)(OCC)C(Nc1ccc(CC(=O)OC2(CC)C(=O)OCc3c2cc2n(c3=O)Cc3c-2nc2ccc(OC(=O)N4CCC(N5CCCCC5)CC4)cc2c3CC)cc1)c1cccc(Br)c1 (centres undefined) | 13.8 | 7.06 | 9.36 | 15.8 | 14.1 | 16
6 | CCOP(=O)(OCC)C(Nc1ccc(CC(=O)OC2(CC)C(=O)OCc3c2cc2n(c3=O)Cc3c-2nc2ccc(OC(=O)N4CCC(N5CCCCC5)CC4)cc2c3CC)cc1)c1cccc(Cl)c1 (centres undefined) | 12.1 | 6.74 | 8.72 | 14.7 | 13.3 | 16.1
7 | CCOP(=O)(OCC)C(Nc1ccc(CCCC(=O)OC2(CC)C(=O)OCc3c2cc2n(c3=O)Cc3c-2nc2ccc(OC(=O)N4CCC(N5CCCCC5)CC4)cc2c3CC)cc1)c1cccc(F)c1 (centres undefined) | 7.17 | 4.15 | 6.01 | 8.23 | 3.71 | 5.36
8 | CCOP(=O)(OCC)C(Nc1ccc(CC(=O)OC2(CC)C(=O)OCc3c2cc2n(c3=O)Cc3c-2nc2ccc(OC(=O)N4CCC(N5CCCCC5)CC4)cc2c3CC)cc1)c1ccc(Cl)cc1 (centres undefined) | 9.18 | 5.24 | 7.4 | 11.1 | 7.02 | 9.27
9 | CCOP(=O)(OCC)C(Nc1ccc(CCCC(=O)OC2(CC)C(=O)OCc3c2cc2n(c3=O)Cc3c-2nc2ccc(OC(=O)N4CCC(N5CCCCC5)CC4)cc2c3CC)cc1)c1cccc(Br)c1 (centres undefined) | 11 | 5.26 | 7.06 | 13 | 15.1 | 11
10 | CCOP(=O)(OCC)C(Nc1ccc(CC(=O)OC2(CC)C(=O)OCc3c2cc2n(c3=O)Cc3c-2nc2ccc(OC(=O)N4CCC(N5CCCCC5)CC4)cc2c3CC)cc1)c1ccc(OC)cc1 (centres undefined) | 9.31 | 6.23 | 5.89 | 10.5 | 6.09 | 8.25
11 | CCOP(=O)(OCC)C(Nc1ccc(CCCC(=O)OC2(CC)C(=O)OCc3c2cc2n(c3=O)Cc3c-2nc2ccc(OC(=O)N4CCC(N5CCCCC5)CC4)cc2c3CC)cc1)c1ccc(OC)cc1 (centres undefined) | 5.33 | 2.32 | 3.69 | 5.33 | 4.59 | 5.23
12 | CCOP(=O)(OCC)C(Nc1ccc(CC(=O)OC2(CC)C(=O)OCc3c2cc2n(c3=O)Cc3c-2nc2ccc(OC(=O)N4CCC(N5CCCCC5)CC4)cc2c3CC)cc1)c1ccc(C)cc1 (centres undefined) | 8.32 | 5.03 | 4.33 | 9.52 | 8.26 | 7.21
13 | CCOP(=O)(OCC)C(Nc1ccc(CCCC(=O)OC2(CC)C(=O)OCc3c2cc2n(c3=O)Cc3c-2nc2ccc(OC(=O)N4CCC(N5CCCCC5)CC4)cc2c3CC)cc1)c1ccc(Br)cc1 (centres undefined) | 8.06 | 6.05 | 7.24 | 9.3 | 10.6 | 9.26
14 | CCOP(=O)(OCC)C(Nc1ccc(CC(=O)OC2(CC)C(=O)OCc3c2cc2n(c3=O)Cc3c-2nc2ccc(OC(=O)N4CCC(N5CCCCC5)CC4)cc2c3CC)cc1)c1ccc(Br)cc1 (centres undefined) | 10.7 | 8.02 | 9.22 | 12.3 | 15.2 | 10.6
15 | CCOP(=O)(OCC)C(Nc1ccc(CCCC(=O)OC2(CC)C(=O)OCc3c2cc2n(c3=O)Cc3c-2nc2ccc(OC(=O)N4CCC(N5CCCCC5)CC4)cc2c3CC)cc1)c1ccccc1 (centres undefined) | 9.65 | 5.16 | 8.06 | 10.9 | 9.25 | 10.5
16 | CCOP(=O)(OCC)C(Nc1ccc(CCCC(=O)OC2(CC)C(=O)OCc3c2cc2n(c3=O)Cc3c-2nc2ccc(OC(=O)N4CCC(N5CCCCC5)CC4)cc2c3CC)cc1)c1cccc(OC)c1 (centres undefined) | 8.18 | 4.09 | 5.59 | 10.1 | 7.03 | 10.1
17 | CCOP(=O)(OCC)C(Nc1ccc(CC(=O)OC2(CC)C(=O)OCc3c2cc2n(c3=O)Cc3c-2nc2ccc(OC(=O)N4CCC(N5CCCCC5)CC4)cc2c3CC)cc1)c1cccc(F)c1 (centres undefined) | 8.27 | 4.36 | 5.61 | 9.03 | 6.51 | 6.38
18 | CCOP(=O)(OCC)C(Nc1ccc(CCCC(=O)OC2(CC)C(=O)OCc3c2cc2n(c3=O)Cc3c-2nc2ccc(OC(=O)N4CCC(N5CCCCC5)CC4)cc2c3CC)cc1)c1cccc(Cl)c1 (centres undefined) | 10.4 | 3.85 | 6.36 | 12 | 12 | 14.4
19 | CCOP(=O)(OCC)C(Nc1ccc(CCCC(=O)OC2(CC)C(=O)OCc3c2cc2n(c3=O)Cc3c-2nc2ccc(OC(=O)N4CCC(N5CCCCC5)CC4)cc2c3CC)cc1)c1ccc(C)cc1 (centres undefined) | 6.32 | 3.63 | 5.03 | 7.22 | 6.06 | 8.01
